# Source: ChEMBL document CHEMBL5303300, “EUbOPEN Chemogenomics Library - Multiplex” (2023)
# Values joined by “and” are separate entries in the source; they are usually repeats but may differ in a detail not shown here. Equal entries are not always repeated.
# How the values were obtained:
# [1] = system: U2OS; assay: Multiplex assay against U2OS; format: toxicity, cell-based; details: human, number of replicates 2
# In short: (§1)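 Live cells were stained at seeding with Hoechst33342, BioTracker Green Microtubule Cytoskeleton Dye, MitoTracker Red and Annexin V Alexa Fluor 680. Following compound addition, they were imaged on a CQ1 microscope at 37°C and 5% CO2 and gated by CellPathfinder machine learning into Hoechst high-intensity objects or normal cells, with normal cells split into healthy, pyknosed or fragmented nuclei and pyknosed cells into mitotic or apoptotic. Tubulin, mitochondrial-mass and membrane-permeability phenotypes are per cents of healthy-nucleus cells.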
# [2] = system: Fibroblast; assay: Multiplex assay against human fibroblast; format: toxicity, cell-based; details: number of replicates 2; in short: as §1
# [3] = 24 h, 1 µM, compound concentration 1 uM
# [4] = 24 h, 10 µM, compound concentration 10 uM
# [5] = 48 h, 1 µM, compound concentration 1 uM
# [6] = 48 h, 10 µM, compound concentration 10 uM
# [7] = 12 h, 1 µM, compound concentration 1 uM
# [8] = 12 h, 10 µM, compound concentration 10 uM
smiles,measurement,setting,value
COc1cc2nc(-c3cc(F)ccc3O)nc(N[C@@H]3CNC[C@H]3C(C)(C)O)c2cc1OC.Cl.Cl,Population Normal (%),[1]; [3],100%
same,Population Pyknosed Nuclei (%),[1]; [3],11% and 16%
same,Population Tubulin-Different-Phenotype (%),[1]; [3],47% and 34%
same,Population Apoptotic (%),[1]; [4],91% and 90%
same,Population Fragmented Nuclei (%),[1]; [4],14% and 22%
same,Population Healthy Nuclei (%),[1]; [4],3% and 0%
same,Population Hoechst High Intensity Objects (%),[1]; [4],2% and 0%
same,Population Mitotic Cells (%),[1]; [4],8% and 9%
same,Population Normal (%),[1]; [4],97% and 100%
same,Population Pyknosed Nuclei (%),[1]; [4],82% and 77%
same,Population Apoptotic (%),[1]; [5],84% and 94%
same,Population Fragmented Nuclei (%),[1]; [5],17% and 6%
same,Population Healthy Nuclei (%),[1]; [5],52% and 77%
same,Population Hoechst High Intensity Objects (%),[1]; [5],0%
same,Population Membrane Permeable-Phenotype (%),[1]; [5],12% and 9%
same,Population Mitochondria Different-Phenotype (%),[1]; [5],27% and 34%
same,Population Mitotic Cells (%),[1]; [5],15% and 5%
same,Population Normal (%),[1]; [5],100%
same,Population Pyknosed Nuclei (%),[1]; [5],30% and 15%
same,Population Tubulin-Different-Phenotype (%),[1]; [5],24% and 34%
same,Population Apoptotic (%),[1]; [6],96% and 89%
same,Population Fragmented Nuclei (%),[1]; [6],10% and 19%
same,Population Healthy Nuclei (%),[1]; [6],3% and 4%
same,Population Hoechst High Intensity Objects (%),[1]; [6],0%
same,Population Membrane Permeable-Phenotype (%),[1]; [6],100% and 85%
same,Population Mitochondria Different-Phenotype (%),[1]; [6],100% and 71%
same,Population Mitotic Cells (%),[1]; [6],4% and 10%
same,Population Normal (%),[1]; [6],100% and 99%
same,Population Pyknosed Nuclei (%),[1]; [6],86% and 76%
same,Population Tubulin-Different-Phenotype (%),[1]; [6],100% and 85%
same,Population Apoptotic (%),[2]; [7],35% and 34%
same,Population Healthy Nuclei (%),[2]; [7],60% and 58%
same,Population Hoechst High Intensity Objects (%),[2]; [7],0%
same,Population Membrane Permeable-Phenotype (%),[2]; [7],11% and 9%
same,Population Mitochondria Different-Phenotype (%),[2]; [7],0% and 2%
same,Population Mitotic Cells (%),[2]; [7],65%
same,Population Normal (%),[2]; [7],100%
same,Population Pyknosed Nuclei (%),[2]; [7],33% and 24%
same,Population Tubulin-Different-Phenotype (%),[2]; [7],48% and 46%
same,Total Cell Count,[2]; [7],178 and 189
same,Population Apoptotic (%),[2]; [8],72% and 73%
same,Population Healthy Nuclei (%),[2]; [8],8% and 16%
same,Population Hoechst High Intensity Objects (%),[2]; [8],0%
same,Population Mitochondria Different-Phenotype (%),[2]; [8],26% and 25%
same,Population Mitotic Cells (%),[2]; [8],27% and 26%
same,Population Normal (%),[2]; [8],99% and 100%
same,Population Pyknosed Nuclei (%),[2]; [8],85% and 67%
same,Population Tubulin-Different-Phenotype (%),[2]; [8],86% and 67%
same,Total Cell Count,[2]; [8],170 and 187
same,Population Apoptotic (%),[2]; [3],44% and 53%
same,Population Fragmented Nuclei (%),[2]; [3],15% and 17%
same,Population Healthy Nuclei (%),[2]; [3],63% and 65%
same,Population Hoechst High Intensity Objects (%),[2]; [3],0%
same,Population Membrane Permeable-Phenotype (%),[2]; [3],4% and 1%
same,Population Mitochondria Different-Phenotype (%),[2]; [3],0% and 3%
same,Population Mitotic Cells (%),[2]; [3],55% and 46%
same,Population Normal (%),[2]; [3],99% and 100%
same,Population Pyknosed Nuclei (%),[2]; [3],21% and 17%
same,Population Tubulin-Different-Phenotype (%),[2]; [3],26% and 37%
same,Total Cell Count,[2]; [3],211 and 188
same,Population Apoptotic (%),[2]; [4],87% and 93%
same,Population Healthy Nuclei (%),[2]; [4],1% and 2%
same,Population Hoechst High Intensity Objects (%),[2]; [4],0%
same,Population Membrane Permeable-Phenotype (%),[2]; [4],50% and 25%
same,Population Mitochondria Different-Phenotype (%),[2]; [4],0% and 25%
same,Population Mitotic Cells (%),[2]; [4],12% and 6%
same,Population Normal (%),[2]; [4],100%
same,Population Pyknosed Nuclei (%),[2]; [4],92% and 80%
same,Population Tubulin-Different-Phenotype (%),[2]; [4],50%
same,Total Cell Count,[2]; [4],168
same,Population Apoptotic (%),[2]; [5],59% and 75%
same,Population Fragmented Nuclei (%),[2]; [5],13% and 17%
same,Population Healthy Nuclei (%),[2]; [5],75% and 70%
same,Population Hoechst High Intensity Objects (%),[2]; [5],0%
same,Population Membrane Permeable-Phenotype (%),[2]; [5],4% and 1%
same,Population Mitochondria Different-Phenotype (%),[2]; [5],1% and 0%
same,Population Mitotic Cells (%),[2]; [5],40% and 25%
same,Population Normal (%),[2]; [5],100%
same,Population Pyknosed Nuclei (%),[2]; [5],10% and 12%
same,Population Tubulin-Different-Phenotype (%),[2]; [5],27% and 11%
same,Total Cell Count,[2]; [5],201 and 191
same,Population Apoptotic (%),[2]; [6],94% and 92%
same,Population Fragmented Nuclei (%),[2]; [6],18% and 9%
same,Population Healthy Nuclei (%),[2]; [6],3% and 4%
same,Population Hoechst High Intensity Objects (%),[2]; [6],0%
same,Population Membrane Permeable-Phenotype (%),[2]; [6],33% and 42%
same,Population Mitochondria Different-Phenotype (%),[2]; [6],0%
same,Population Mitotic Cells (%),[2]; [6],5% and 7%
same,Population Normal (%),[2]; [6],100% and 99%
same,Population Pyknosed Nuclei (%),[2]; [6],77% and 85%
same,Population Tubulin-Different-Phenotype (%),[2]; [6],33% and 85%
same,Total Cell Count,[2]; [6],171 and 162
